# Screening data (PubChem)
# m-calpain inh – blocks pig calpain II enzyme activity | purified calpain II, fluorogenic peptide substrate, 30 min | inhibition, % at 16 µM | 220,000 tested, 0.37% active;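 active = inhibition above about 50%, limit read from the data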
# KLK5 inh – kallikrein 5 (human) inhibition; Q9Y337; recombinant hK5, fluorogenic AMC substrate cleavage; inhibition, % at 5 µM; 210,000 tested, 0.59% active; AID 873;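 active = inhibition of 40% or more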
# FXIa inh 1536 – blocks human coagulation factor XIa protease activity | P03951 | 220,000 tested, 0.14% active | AID 798 | purified FXIa, Boc-Glu-Ala-Arg-AMC fluorogenic substrate | inhibition, % at 5 µM;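 active = inhibition of at least 40%; inactive = inhibition below 40%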;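 also: fluorescence of freed AMC excited at 355 nm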
# FXIIa inh 1536 – blocks human coagulation factor XIIa protease activity. purified FXIIa, Boc-QGR-AMC fluorogenic substrate, 2 h. inhibition, % at 5 µM. 220,000 tested, 0.3% active; in the data active = inhibition above about 40%
# Target sequence (P00748 20-372 limits assumed): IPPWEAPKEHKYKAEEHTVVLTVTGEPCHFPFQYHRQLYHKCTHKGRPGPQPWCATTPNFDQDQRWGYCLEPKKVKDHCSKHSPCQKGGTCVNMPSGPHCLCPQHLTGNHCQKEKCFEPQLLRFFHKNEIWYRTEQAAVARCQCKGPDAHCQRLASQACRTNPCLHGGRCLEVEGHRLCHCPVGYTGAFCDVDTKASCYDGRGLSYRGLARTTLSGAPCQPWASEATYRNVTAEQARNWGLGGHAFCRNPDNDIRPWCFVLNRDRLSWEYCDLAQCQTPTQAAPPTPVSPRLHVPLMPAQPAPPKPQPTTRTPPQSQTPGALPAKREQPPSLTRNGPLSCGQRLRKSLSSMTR
# Target sequence (P00748 373-615 limits assumed): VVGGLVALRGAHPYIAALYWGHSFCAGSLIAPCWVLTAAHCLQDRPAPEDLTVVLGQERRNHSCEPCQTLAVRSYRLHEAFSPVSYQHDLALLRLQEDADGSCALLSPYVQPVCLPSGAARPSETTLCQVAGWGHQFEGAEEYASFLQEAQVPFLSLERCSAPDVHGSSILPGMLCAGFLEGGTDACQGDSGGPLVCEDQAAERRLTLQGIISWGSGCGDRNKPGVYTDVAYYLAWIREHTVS
# thrombin 1536 – thrombin (human) inhibition | P00734 | alpha-thrombin, Boc-VPR-AMC fluorogenic substrate cleavage | inhibition, % at 5 µM | 220,000 tested, 0.26% active;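 active = inhibition at or above 40%; inactive = inhibition below 40%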
#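 Test system: human alpha-thrombin protein / Dosing: one concentration per compound, 5 µM, with 0.2% DMSO / Medium: pH 7.5 Tris-saline with Tween 20 / Benchmarks: no-compound enzyme wells and no-enzyme blanks / Read-out basis: percent inhibition of thrombin substrate cleavage / Timing: reaction at room temperature / Measured by: fluorescence, ex 355 nm, em 460 nm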
# Furin inh – blocks human furin protease activity; purified furin, fluorogenic substrate cleavage; inhibition, % at 20 µM or 30 µM; 220,000 tested, 0.061% active; AID 463115; in the data active = inhibition above about 25%
# Numbers stand for hits; 0 = inactive; - = not tested or not shown. In the library only some 1.4% were active in any assay of this set; here they are far more common.
SMILES,m-calpain inh,KLK5 inh,FXIa inh 1536,FXIIa inh 1536,thrombin 1536,Furin inh
N#Cc1c2c(c(NCc3ccco3)n3c1nc1ccccc13)CCC2,0,0,0,0,0,0
Nc1nnc(SCc2coc(-c3ccc(Cl)cc3)n2)s1,0,0,0,0,0,0
COC(=O)c1cccc(NC(=O)Nc2ccc(Cl)cc2Cl)c1,0,42,0,0,0,0
CCOC(=O)c1cc(C)sc1/N=C/C1C(=O)CCCC1=O,0,0,0,0,0,37
CC1CCC2(CC1)NC(=S)N(c1ccccc1)N2 (stereo unspecified),0,0,0,0,0,0
COc1ccc(CNc2oc(COc3ccc(Cl)cc3)nc2C#N)cc1,54,0,0,0,0,0
COc1ccccc1NC(=S)N(CCCN(C)C)Cc1cc2cc3c(cc2[nH]c1=O)OCO3,0,0,0,0,0,0
Cc1ccnc(NC(=O)C2CCCN(S(=O)(=O)c3cnc[nH]3)C2)c1 (stereo unspecified),0,0,0,0,70.2,0
CN1CCN(S(=O)(=O)c2ccc(Br)s2)CC1,0,0,0,48,0,0
CC(C)CN(C(=O)CN1CCN(S(=O)(=O)c2ccc3ccccc3c2)CC1)c1c(N)n(CC(C)C)c(=O)[nH]c1=O,0,0,0,0,0,0
CCCN(CCC)C(=O)Cn1ccc(=N)c2ccccc21,0,45.7,0,0,0,0
Cc1sc2c(c1C)C(=O)NC(c1cccc(O)c1)N2 (stereo unspecified),0,0,40,0,0,0
Cc1ccc(C(=O)NNC(=O)C2CCN(Cc3ccc(Cl)c(Cl)c3)CC2)cc1,0,0,0,0,0,0
O=S1(=O)c2cccc3cccc(c23)N1Cc1nnc(-c2ccccc2Br)o1,0,0,0,0,0,0
COC(=O)c1nc(-c2ccccc2)n[nH]1,0,0,0,0,0,0
Clc1ccc(-c2ccc(SCc3ccccn3)nn2)cc1,0,43,0,0,0,0
O=C(NCc1cccnc1)C(=O)C1C(=O)Nc2ccccc21 (stereo unspecified),0,40.9,0,0,0,0
COc1ccc(Cl)cc1S(=O)(=O)NCc1cccs1,0,0,0,0,0,0
COc1ccc(-n2c(O)c(C=Nc3ccccc3)c3ccccc3c2=O)cc1OC,0,0,0,0,0,0
CCC(C)(C)n1nnnc1C(c1ccc(O)cc1)N1CCc2ccccc2C1 (stereo unspecified),0,0,0,0,0,0
Cc1ccc(NC(=O)c2noc(C(C)C)c2[N+](=O)[O-])cc1,58.2,-,0,0,0,0
CC(=O)Nc1ccc(S(=O)(=O)n2cnc3cc(C)c(C)cc32)cc1,0,92.1,0,0,104.4,0
O=C(CCc1nnc(Cc2ccc(-c3ccccc3)cc2)o1)NCC1CC1,0,0,0,0,0,0
O=C(Nc1cc([N+](=O)[O-])ccc1N1CCOCC1)c1ccco1,0,0,42.8,0,0,0
Cc1ccccc1C(=O)Nc1ccc(O)c2c(=O)cc(-c3ccccc3Cl)oc12,0,0,0,0,0,0
SMILES,m-calpain inh,KLK5 inh,FXIa inh 1536,FXIIa inh 1536,thrombin 1536,Furin inh
COc1ccc(C2N3CC4(C)CN2CC(C)(C3)C4=O)cc1OC (stereo unspecified),0,61.4,0,0,0,0
CCOc1ccc(CCNC(=O)c2cccc(N3CCCC3=O)c2)cc1OCC,0,0,0,0,0,0
Cc1nc(SCc2ccc(O)c([N+](=O)[O-])c2)c([N+](=O)[O-])[nH]1,0,0,0,0,0,0
COc1ccc(/C=N/Nc2nnc(-c3ccccc3)c(=O)[nH]2)cc1,0,0,0,0,0,0
Cc1cc(S(=O)(=O)N2CCCC2)ccc1OCC(=O)N1CCOCC1,0,0,0,0,0,0
Fc1ccc(N2CCN(C(c3cccs3)c3nnnn3CCc3ccccc3)CC2)cc1 (stereo unspecified),0,0,0,0,0,0
O=C(Nc1nc(-c2ccccn2)cs1)C1CC1,0,0,0,0,0,0
COC(C/C=C/[C@H](O)COCc1ccccc1)OC,0,0,0,0,0,0
O=C(CCC(=O)N/N=C/c1ccc(Br)s1)NCc1ccccc1,0,0,0,44,0,0
COC(=O)c1cc(CSC(=N)N)ccc1OCCC(C)C,0,0,0,0,0,0
CC(O)C(=O)NCCOCCOCCNC(=O)C(C)O (stereo unspecified),0,0,0,0,0,0
